ChEMBL document CHEMBL1811898, “Discovery and structure-activity relationships of modified salicylanilides as cell permeable inhibitors of poly(ADP-ribose) glycohydrolase (PARG)” (J Med Chem, 2011)
Activity calls are given as the source filed them. The rule behind the calls is not given here.

Key:
[1] = target: T1, NAD-dependent protein deacetylase sirtuin-1 (Homo sapiens) (UniProt Q96EB6); experiment: Inhibition of SIRT1
T1 sequence (whole entry): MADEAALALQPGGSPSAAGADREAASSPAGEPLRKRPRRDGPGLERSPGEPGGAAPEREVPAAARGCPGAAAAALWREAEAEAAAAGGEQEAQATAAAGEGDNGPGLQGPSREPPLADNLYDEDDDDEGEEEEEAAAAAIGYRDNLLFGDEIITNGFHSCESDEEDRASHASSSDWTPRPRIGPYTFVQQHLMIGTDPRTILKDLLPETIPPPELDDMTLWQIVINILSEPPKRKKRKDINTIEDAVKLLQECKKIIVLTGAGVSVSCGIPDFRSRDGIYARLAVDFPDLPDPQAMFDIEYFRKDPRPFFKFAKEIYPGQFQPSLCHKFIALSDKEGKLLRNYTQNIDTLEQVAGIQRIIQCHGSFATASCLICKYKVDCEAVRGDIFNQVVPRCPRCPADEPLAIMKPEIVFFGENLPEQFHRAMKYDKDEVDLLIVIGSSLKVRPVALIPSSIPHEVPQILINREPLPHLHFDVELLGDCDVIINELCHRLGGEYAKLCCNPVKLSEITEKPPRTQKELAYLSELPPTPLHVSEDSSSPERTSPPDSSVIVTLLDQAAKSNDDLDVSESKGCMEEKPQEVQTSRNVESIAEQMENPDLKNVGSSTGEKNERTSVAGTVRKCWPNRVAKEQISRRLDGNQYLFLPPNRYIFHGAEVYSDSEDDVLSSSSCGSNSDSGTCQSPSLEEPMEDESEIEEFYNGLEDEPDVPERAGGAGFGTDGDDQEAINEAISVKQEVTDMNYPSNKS

[2] = Inhibition of alcohol dehydrogenase
[3] = target: PARP 1, 2 and 3 (Homo sapiens) (UniProt P09874+Q9Y6F1+Q9UGN5); experiment: Inhibition of PARP in human SCC25 cells assessed as inhibition of MNNG-induced NAD(H) depletion at 1 mM preincubated for 5 mins before MNNG challenge measured after 30 mins; type: cell-based; conditions: SCC-25
How it was run: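 SCC-25 cells (90% confluent, 35 mm dishes) pretreated 5 min with compound, then 5 μg/mL MNNG for 30 min; HClO4 extraction, KOH/KH2PO4 neutralization; NAD by enzymatic cycling (alcohol dehydrogenase, phenazine ethosulfate, MTT, 37°C 30 min), A570; normalized to cell protein.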

[4] = target: Poly(ADP-ribose) glycohydrolase (Homo sapiens) (UniProt Q86W56); experiment: Inhibition of PARG using [alpha-32P]ADP-ribose polymers at 500 uM after 5 mins by TRAP assay
Chain of Poly(ADP-ribose) glycohydrolase (Homo sapiens) (Q86W56 whole entry, looked up): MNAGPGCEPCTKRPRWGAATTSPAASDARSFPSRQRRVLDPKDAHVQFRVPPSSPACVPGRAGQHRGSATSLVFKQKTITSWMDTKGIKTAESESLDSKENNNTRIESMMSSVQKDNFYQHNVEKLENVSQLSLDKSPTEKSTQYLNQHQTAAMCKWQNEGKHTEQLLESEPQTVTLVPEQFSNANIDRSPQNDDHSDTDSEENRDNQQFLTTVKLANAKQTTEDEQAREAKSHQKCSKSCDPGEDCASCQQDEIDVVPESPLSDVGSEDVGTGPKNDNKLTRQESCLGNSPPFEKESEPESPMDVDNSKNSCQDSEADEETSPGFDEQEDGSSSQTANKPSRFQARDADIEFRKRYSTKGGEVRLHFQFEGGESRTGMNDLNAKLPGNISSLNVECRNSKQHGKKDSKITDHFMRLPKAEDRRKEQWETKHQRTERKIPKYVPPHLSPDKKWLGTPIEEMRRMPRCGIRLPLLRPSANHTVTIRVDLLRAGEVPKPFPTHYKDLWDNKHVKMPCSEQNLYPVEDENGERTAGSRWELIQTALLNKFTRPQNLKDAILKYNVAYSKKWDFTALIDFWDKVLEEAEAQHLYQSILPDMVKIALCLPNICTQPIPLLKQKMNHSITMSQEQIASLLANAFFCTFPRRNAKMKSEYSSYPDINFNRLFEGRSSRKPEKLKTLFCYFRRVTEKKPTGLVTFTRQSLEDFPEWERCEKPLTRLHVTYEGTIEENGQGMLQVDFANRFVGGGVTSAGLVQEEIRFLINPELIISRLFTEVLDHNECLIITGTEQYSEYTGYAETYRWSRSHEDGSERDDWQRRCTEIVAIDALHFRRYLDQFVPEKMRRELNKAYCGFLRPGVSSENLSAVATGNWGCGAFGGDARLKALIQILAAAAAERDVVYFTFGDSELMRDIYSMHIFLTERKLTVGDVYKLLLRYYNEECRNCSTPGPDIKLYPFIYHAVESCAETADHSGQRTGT

[5] = target: Poly [ADP-ribose] polymerase 1 (Homo sapiens, UniProt P09874); experiment: Inhibition of PARP-1 using [32P]-NAD+ after 15 mins
Chain of Poly [ADP-ribose] polymerase 1 (P09874 whole entry): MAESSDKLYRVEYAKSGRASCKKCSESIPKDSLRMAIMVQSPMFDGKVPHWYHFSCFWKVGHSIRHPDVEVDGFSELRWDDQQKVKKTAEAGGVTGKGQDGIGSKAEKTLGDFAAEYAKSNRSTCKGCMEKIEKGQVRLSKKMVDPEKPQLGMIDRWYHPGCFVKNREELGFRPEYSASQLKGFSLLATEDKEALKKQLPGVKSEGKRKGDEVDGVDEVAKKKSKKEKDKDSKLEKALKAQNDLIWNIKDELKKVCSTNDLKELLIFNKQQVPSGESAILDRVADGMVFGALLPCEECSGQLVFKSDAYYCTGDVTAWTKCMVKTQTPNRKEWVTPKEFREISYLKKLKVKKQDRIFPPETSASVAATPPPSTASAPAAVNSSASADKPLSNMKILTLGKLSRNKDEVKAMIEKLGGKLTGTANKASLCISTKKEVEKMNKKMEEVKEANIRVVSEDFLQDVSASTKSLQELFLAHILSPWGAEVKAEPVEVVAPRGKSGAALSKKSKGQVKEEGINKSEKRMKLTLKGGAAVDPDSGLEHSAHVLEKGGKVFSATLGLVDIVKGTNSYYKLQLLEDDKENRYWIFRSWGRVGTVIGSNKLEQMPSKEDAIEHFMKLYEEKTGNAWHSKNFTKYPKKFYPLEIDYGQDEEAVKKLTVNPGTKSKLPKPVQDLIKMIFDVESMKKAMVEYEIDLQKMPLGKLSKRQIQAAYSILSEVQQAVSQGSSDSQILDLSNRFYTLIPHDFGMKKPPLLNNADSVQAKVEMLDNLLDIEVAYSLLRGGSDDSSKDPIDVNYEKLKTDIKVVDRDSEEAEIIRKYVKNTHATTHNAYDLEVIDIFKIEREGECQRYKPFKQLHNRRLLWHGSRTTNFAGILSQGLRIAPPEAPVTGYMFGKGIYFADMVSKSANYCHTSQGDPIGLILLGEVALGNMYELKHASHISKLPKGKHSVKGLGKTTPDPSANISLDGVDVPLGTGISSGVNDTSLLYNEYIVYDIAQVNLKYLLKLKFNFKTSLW

[6] = target: Poly(ADP-ribose) glycohydrolase (Homo sapiens) (UniProt Q86W56); experiment: Inhibition of PARG using [alpha-32P]ADP-ribose polymers up to 500 uM after 5 mins by TRAP assay
[7] = target: Poly(ADP-ribose) glycohydrolase (Homo sapiens) (UniProt Q86W56); experiment: Inhibition of PARG in human SCC25 cells assessed as inhibition of MNNG-induced poly(ADP-ribose) formation at 1 mM after 20 mins by chemiluminescent ELISA; type: cell-based; conditions: SCC-25
How it was run: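 SCC-25 cells at 90% confluence in 35 mm dishes; 5 μg/mL MNNG used to induce PAR; lysed in buffer with 1% SDS; ADP-ribose polymers quantified by chemiluminescent ELISA (kit protocol, minor changes); PAR normalized to cell count.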

[8] = Selectivity ratio of IC50 for PARP-1 to IC50 for PARG
[9] = target: Poly(ADP-ribose) glycohydrolase (Homo sapiens) (UniProt Q86W56); conditions: SCC-25, 1 mM
[10] = target: Poly(ADP-ribose) glycohydrolase (Homo sapiens) (UniProt Q86W56); conditions: SCC-25, 1 mM; remark: listed apart in the source
[11] = target: Poly(ADP-ribose) glycohydrolase (Homo sapiens) (UniProt Q86W56); conditions: SCC-25, 1 mM; remark: listed apart in the source

SMILES	inhibition [1]	inhibition [2]	other results
O=C(Nc1ccc(Oc2ccccc2)c(Cl)c1)c1cc(Cl)cc(Cl)c1O	inactive	inactive	–
O=C(Nc1ccc(Oc2ccc3ccccc3c2)c(Cl)c1)c1cc(Cl)ccc1O	inactive	inactive	–
Cc1ccccc1NC(=O)c1cc(Cl)cc(Cl)c1O	inactive	inactive	inhibition [4]: 10%
Cc1cc(NC(=O)c2cc(Cl)cc(Cl)c2O)ccc1Oc1ccc2ccccc2c1	inactive	inactive	–
O=C(Nc1cc(Cl)ccc1Oc1ccc2ccccc2c1Cl)c1cc(Cl)cc(Br)c1O	inactive	inactive	–
O=C(Nc1ccc(Oc2ccc3ccccc3c2)cc1)c1cc(Cl)cc(Cl)c1O	inactive	inactive	–
O=C(Nc1ccc(O)c(Cl)c1)c1cc(Cl)cc(Cl)c1O	inactive	inactive	inhibition [4]: < 10%
Cc1ccc(Oc2ccc(NC(=O)c3cc(Cl)cc(Cl)c3O)cc2Cl)cc1	inactive	inactive	–
O=C(Nc1cccc(Cl)c1)c1cc(Cl)cc(Cl)c1O	inactive	inactive	IC50 [5]: 500 µM
Cc1ccc(NC(=O)c2cc(Cl)cc(Cl)c2O)cc1	inactive	inactive	inhibition [4]: 10%
O=C(Nc1ccc(Oc2ccc3ccccc3c2)c(Cl)c1)c1cc(Cl)cc(Cl)c1	inactive	inactive	inhibition [6]: inactive; inhibition [3]: Active
NC(=O)c1ccccc1 [BENZAMIDE]	–	–	IC50 [5]: 5.4 µM; inhibition [3]: Active; inhibition [7]: Active
CN(C(=O)c1cc(Cl)cc(Cl)c1O)c1ccc(Oc2ccc3ccccc3c2)c(Cl)c1	inactive	inactive	–
O=C(Nc1ccc(Oc2ccc3ccccc3c2)c(Cl)c1)c1ccccc1O	inactive	inactive	–
O=C(Nc1ccc(Oc2ccc3ccccc3c2)c(Cl)c1)c1cc(Cl)cc(Cl)c1O	inactive	inactive	IC50 [5]: 120 µM; inhibition [3]: 40%; inhibition [9]: Active; inhibition [10]: Active; inhibition [11]: Active
Nc1ncnc2c1ncn2[C@@H]1O[C@H](CO[P@](=O)(O)O[P@@](=O)(O)OC[C@H]2NC[C@H](O)[C@@H]2O)[C@@H](O)[C@H]1O [ADENOSINE DIPHOSPHATE (HYDROXYMETHYL)PYRROLIDINEDIOL]	–	–	IC50 [5]: > 1000 µM
COc1c(Cl)cc(Cl)cc1C(=O)Nc1ccc(Oc2ccc3ccccc3c2)c(Cl)c1	inactive	inactive	inhibition [6]: inactive
O=C(Nc1ccccc1Cl)c1cc(Cl)cc(Cl)c1O	inactive	inactive	IC50 [5]: 500 µM; inhibition [4]: 10%
O=C(Nc1ccc(Cl)cc1)c1cc(Cl)cc(Cl)c1O	inactive	inactive	inhibition [3]: Active

Further lines, with some results ahead:

inhibition [1]	inhibition [2]	SMILES	other results
inactive	inactive	NC(=O)c1cc(Cl)cc(Cl)c1O	inhibition [3]: Active; inhibition [4]: < 10%
inactive	inactive	O=C(Nc1ccc(Oc2ccc3ccccc3c2)c(C(F)(F)F)c1)c1cc(Cl)cc(Cl)c1O	–
inactive	inactive	Cc1cccc(NC(=O)c2cc(Cl)cc(Cl)c2O)c1	inhibition [4]: 10%
inactive	inactive	Oc1c(Cl)cc(Cl)cc1/C=N/c1ccc(Oc2ccc3ccccc3c2)c(Cl)c1	inhibition [6]: inactive
inactive	inactive	Cc1ccc(C(C)C)c(Br)c1Oc1ccc(Cl)cc1NC(=O)c1cc(Cl)cc(Br)c1O	IC50 [5]: 78 µM
inactive	inactive	Oc1c(Cl)cc(Cl)cc1CNc1ccc(Oc2ccc3ccccc3c2)c(Cl)c1	inhibition [6]: inactive
inactive	inactive	O=C(Nc1ccccc1)c1cc(Cl)cc(Cl)c1O	inhibition [4]: < 10%
inactive	inactive	O=C(Nc1ccc(Oc2cc3ccccc3cc2Br)c(Cl)c1)c1cc(Cl)cc(Cl)c1O	IC50 [5]: 123 µM; Ratio IC50 [8]: 15
inactive	inactive	O=C(Nc1ccc(Oc2ccc3ccccc3c2)c(F)c1)c1cc(Cl)cc(Cl)c1O	–
inactive	inactive	O=C(Nc1ccc(Oc2ccc3ccccc3c2)c(Cl)c1)c1cccc(Cl)c1O	–
inactive	inactive	O=C(O)c1ccccc1C(=O)Nc1ccc(Oc2ccc3ccccc3c2)c(Cl)c1	IC50 [5]: 66 µM
